Measurements taken from ChEMBL document CHEMBL4825712.
The source made the active and inactive calls. The calls are words filed in the database; no cut-off is given here.

How the values were obtained:
[1] = system: Influenza A virus; assay: Antiviral activity against Influenza A virus A/WSN/33(H1N1) infected in human A549 cells assessed as reduction in M mRNA level by smRNA FISH followed by fluorescence microscopy; type: functional, organism-based; conditions: A/WSN/1933(H1N1)
Procedure, shortened: (§1)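 A549 cells on gelatin-coated coverslips were infected with WSN at MOI 2 for 8 h. Cells were fixed in 4% PFA, held in 70% ethanol for 12 h at 4 °C, and hybridized with M, HA or NS smRNA-FISH probes at 37 °C for 4 h. After a formamide/SSC wash, nuclei were stained with Hoechst and imaged by fluorescence microscopy.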

[2] = system: Influenza A virus; assay: Antiviral activity against Influenza A virus A/WSN/33(H1N1) infected in human A549 cells assessed as reduction in HA mRNA level by smRNA FISH followed by fluorescence microscopy; type: functional, organism-based; conditions: A/WSN/1933(H1N1); procedure, shortened: as §1
[3] = system: Influenza A virus; assay: Antiviral activity against Influenza A virus A/WSN/33(H1N1) infected in human A549 cells assessed as reduction in NS mRNA level by smRNA FISH followed by fluorescence microscopy; type: functional, organism-based; conditions: A/WSN/1933(H1N1); procedure, shortened: as §1
[4] = system: Influenza A virus; assay: Antiviral activity against Influenza A virus A/WSN/33(H1N1) infected in human A549 cells assessed as reduction in poly(A) RNA/GAPDH mRNA level at 1 uM by smRNA FISH followed by fluorescence microscopy; type: functional, organism-based; conditions: A/WSN/1933(H1N1)
[5] = system: Influenza A virus; assay: Antiviral activity against Influenza A virus A/WSN/33(H1N1) infected in human A549 cells assessed as reduction in HA mRNA level by qRT-PCR analysis; type: functional, organism-based; conditions: A/WSN/1933(H1N1)
Procedure, shortened: (§2)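 A549 cells were pretreated for 1 h with 0.5 or 1 μM compound or 0.1% DMSO. They were then infected with A/WSN/33 at MOI 2 for 8 h with compound still present. Total RNA was isolated, reverse transcribed and analysed by qPCR for viral HA, NS1, M1 and M2 mRNA. Three independent experiments; mean ± SD.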

[6] = system: Influenza A virus; assay: Antiviral activity against Influenza A virus A/WSN/33(H1N1) infected in human A549 cells assessed as reduction in NS1 mRNA level by qRT-PCR analysis; type: functional, organism-based; conditions: A/WSN/1933(H1N1); procedure, shortened: as §2
[7] = system: Influenza A virus; assay: Antiviral activity against Influenza A virus A/WSN/33(H1N1) infected in human A549 cells assessed as reduction in M1 mRNA level by qRT-PCR analysis; type: functional, organism-based; conditions: A/WSN/1933(H1N1); procedure, shortened: as §2
[8] = system: Influenza A virus; assay: Antiviral activity against Influenza A virus A/WSN/33(H1N1) infected in human A549 cells assessed as reduction in M2 mRNA level by qRT-PCR analysis; type: functional, organism-based; conditions: A/WSN/1933(H1N1); procedure, shortened: as §2
[9] = system: Influenza A virus; assay: Antiviral activity against Influenza A virus A/WSN/33(H1N1) infected in human Primary bronchial epithelial cells assessed as reduction in M1 mRNA level at 1 uM by qRT-PCR analysis; type: functional, organism-based; conditions: A/WSN/1933(H1N1), Primary bronchial epithelial cell
[10] = system: Influenza A virus; assay: Antiviral activity against Influenza A virus A/WSN/33(H1N1)-PB2-Nanoluc virus infected in human HCT-116 cells assessed as decrease in Nano-luc at 1 uM pretreated for 1 hr followed viral infection incubated for 24 hrs by Nano-Glo luminescence assay; type: functional, organism-based; conditions: A/WSN/1933(H1N1)
[11] = system: Influenza A virus; assay: Antiviral activity against Influenza A virus A/WSN/33(H1N1) infected in human A549 cells assessed as reduction in HA level at 1 uM pretreated for 8 hrs measured by Western blot analysis; type: functional, organism-based; conditions: A/WSN/1933(H1N1)
Procedure, shortened: (§3)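 A549 cells were pretreated with 1 μM compound or 0.1% DMSO, then infected with A/WSN/33 at MOI 2 for 8 h. Lysates were analysed by western blot for viral proteins, with β-actin as loading control. Three independent experiments.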

[12] = system: Influenza A virus; assay: Antiviral activity against Influenza A virus A/WSN/33(H1N1) infected in human A549 cells assessed as reduction in NP level at 1 uM pretreated for 8 hrs measured by Western blot analysis; type: functional, organism-based; conditions: A/WSN/1933(H1N1); procedure, shortened: as §3
[13] = system: Influenza A virus; assay: Antiviral activity against Influenza A virus A/WSN/33(H1N1) infected in human A549 cells assessed as reduction in M1 level at 1 uM pretreated for 8 hrs measured by Western blot analysis; type: functional, organism-based; conditions: A/WSN/1933(H1N1); procedure, shortened: as §3
[14] = system: Influenza A virus; assay: Antiviral activity against Influenza A virus A/WSN/33(H1N1) infected in human A549 cells assessed as reduction in M mRNA level at 1 uM pretreated 1 hr before viral infection by smRNA FISH followed by fluorescence microscopy; type: functional, organism-based; conditions: A/WSN/1933(H1N1)
Procedure, shortened: (§4)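 A549 cells received 1 μM compound either 1 h before infection or 1 h after infection. Infection was with WSN at MOI 2 for 8 h. Viral M mRNA was detected by smRNA-FISH and fluorescence microscopy.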

[15] = system: Influenza A virus; assay: Antiviral activity against Influenza A virus A/WSN/33(H1N1) infected in human A549 cells assessed as reduction in M mRNA level at 1 uM treated 1 hr after viral infection by smRNA FISH followed by fluorescence microscopy; type: functional, organism-based; conditions: A/WSN/1933(H1N1); procedure, shortened: as §4
[16] = system: Influenza A virus; assay: Antiviral activity against Influenza A virus A/WSN/33(H1N1) infected in human A549 cells assessed as reduction in M1 protein level at 1 uM treated 1 hr after viral infection by Western blot analysis; type: functional, organism-based; conditions: A/WSN/1933(H1N1)
Procedure, shortened: (§5)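 A549 cells received 1 μM compound 1 h before infection, or 1 h or 2 h after infection. Infection was with WSN at MOI 2 for 8 h. Lysates were analysed by western blot for viral proteins.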

[17] = system: Influenza A virus; assay: Antiviral activity against Influenza A virus A/WSN/33(H1N1) infected in human A549 cells assessed as reduction in NP protein level at 1 uM treated 1 hr after viral infection by Western blot analysis; type: functional, organism-based; conditions: A/WSN/1933(H1N1); procedure, shortened: as §5
[18] = biological target: Hemagglutinin (Influenza A virus (A/Puerto Rico/8/1934(H1N1))) (UniProt P03452); assay: Inhibition of Influenza A virus A/WSN/33(H1N1) hemagglutinin assessed as inhibition of HA-mediated chicken erythrocytes membrane fusion at 0.08 to 5 uM incubated for 30 mins pH 5 by hemolysis inhibition assay; conditions: Influenza A virus (A/WSN/1933(H1N1)), dose 0.08-5 µM
Procedure, shortened: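 Chicken erythrocyte suspension was incubated on ice with WSN, with or without compound at a range of concentrations. The mixture was acidified to pH 5 and incubated at 37 °C for 30 min. NADH released by lysis was read at 340 as the fusion measure. Data are % of DMSO control; means of triplicates ± SD.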

[19] = system: Influenza A virus; assay: Antiviral activity against Influenza A virus wild-type A/WSN/1933 (H1N1) infected in human A549 cells assessed as log reduction in viral titer at 25 uM by standard plaque assay; type: functional, organism-based
Procedure, shortened: (§6)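 A549 cells were infected in the absence or presence of 25 μM compound. For A/WSN/1933 the MOI was 0.01 and infection ran 24 h. For A/Panama/1999 the MOI was 0.1 and infection ran 48 h. Viral titers were determined by standard plaque assay.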

[20] = system: Influenza A virus; assay: Antiviral activity against Influenza A virus A/Vietnam/2506/2004 (H5N1) infected in human A549 cells assessed as log reduction in viral titer at 25 uM by standard plaque assay; type: functional, organism-based
[21] = system: Influenza A virus; assay: Antiviral activity against Influenza A virus A/Panama/1999 (H3N2) infected in human A549 cells assessed as log reduction in viral titer at 25 uM by standard plaque assay; type: functional, organism-based; procedure, shortened: as §6
[22] = system: Influenza A virus; assay: Antiviral activity against Influenza A virus A/California/07/2009 (HIN1) infected in human A549 cells assessed as reduction in infected cells up to 25 uM pretreated for 1 hr; type: functional, organism-based; conditions: A/California/07/2009(H1N1), dose microM <=25, time 1.0 hrs
[23] = system: Influenza A virus; assay: Antiviral activity against Influenza A virus A/Wyoming/03/2003 (H3N2) infected in human A549 cells assessed as reduction in infected cells up to 25 uM pretreated for 1 hr; type: functional, organism-based; conditions: dose microM <=25, time 1.0 hrs
[24] = system: Influenza A virus; assay: Antiviral activity against Influenza A virus A/WSN/33(H1N1) infected in human A549 cells assessed as viral replication measured after 24 hrs by immunofluorescence microscopy; type: functional, organism-based; conditions: A/WSN/1933(H1N1); for IC50: A549, 24 h; for IC90: A549, time 24 hrs
Procedure, shortened: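 A549 cells were infected with A/WSN/33 at MOI 0.01 for 24 h, then fixed in 4% formaldehyde and permeabilized with 0.1% Triton X-100. They were immunostained for NP with an Alexa-488 secondary plus DAPI and imaged on an image cytometer. Percent infection = NP-positive cells divided by total cells.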

[25] = system: A549; assay: Cytotoxicity against human A549 cells by MTT assay; type: cell-based
Procedure, shortened: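 MTT assay run according to the manufacturer's instructions, concurrently with NP immunostaining of infected A549 cultures.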

[26] = Selectivity index, ratio of CC50 for human A549 cells to IC50 for antiviral activity against Influenza A virus A/WSN/33(H1N1) infected in human A549 cells; type: toxicity, cell-based; conditions: read-out: Selectivity Index
Procedure, shortened: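 Ratio of CC50 to IC50. IC50 came from A549 cells pretreated 2 h with compound, then infected 24 h with WSN-PB2-Nanoluc at MOI 0.02 and read by Nano-Glo luminescence. CC50 was measured by CellTiter-Glo.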

[27] = system: Influenza A virus; assay: Antiviral activity against Influenza A virus A/WSN/33(H1N1)-PB2-Nanoluc virus infected in human A549 cells assessed as decrease in Nano-luc pretreated for 2 hr followed viral infection incubated for 24 hrs by Nano-Glo luminescence assay; type: functional, organism-based; conditions: A/WSN/1933(H1N1)
Procedure, shortened: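 A549 cells were treated with a range of compound concentrations for 2 h, then infected with WSN-PB2-Nanoluc (NanoLuc fused to PB2) at MOI 0.02 for 24 h. Cells were lysed in Renilla lysis buffer and luminescence read with Nano-Glo substrate on equal lysate volumes. IC50 was derived from the dose-response.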

Sequence of Hemagglutinin (Influenza A virus (A/Puerto Rico/8/1934(H1N1))) (P03452 whole entry, the tested form may be a part): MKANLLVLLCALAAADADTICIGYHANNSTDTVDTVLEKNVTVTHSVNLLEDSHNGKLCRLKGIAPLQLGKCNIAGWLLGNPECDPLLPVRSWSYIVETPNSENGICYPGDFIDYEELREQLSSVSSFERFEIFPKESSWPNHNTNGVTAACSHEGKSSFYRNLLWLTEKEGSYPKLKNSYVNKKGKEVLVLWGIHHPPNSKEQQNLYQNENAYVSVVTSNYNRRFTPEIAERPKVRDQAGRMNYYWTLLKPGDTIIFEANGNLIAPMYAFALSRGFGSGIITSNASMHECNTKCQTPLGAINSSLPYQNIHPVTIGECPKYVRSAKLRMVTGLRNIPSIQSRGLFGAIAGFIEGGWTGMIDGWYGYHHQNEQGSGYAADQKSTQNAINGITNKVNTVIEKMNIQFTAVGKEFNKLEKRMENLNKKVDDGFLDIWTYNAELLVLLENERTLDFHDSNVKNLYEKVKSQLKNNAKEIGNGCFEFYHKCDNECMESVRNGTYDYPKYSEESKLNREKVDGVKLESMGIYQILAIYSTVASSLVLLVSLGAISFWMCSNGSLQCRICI

## CCN(c1ccccc1C)S(=O)(=O)c1cc(Cl)ccc1Cl
[1]
  Activity: Active
[2]
  Activity: Active
[3]
  Activity: Active
[4]
  Activity: inactive
[5]
  Activity: Active
[6]
  Activity: Active
[7]
  Activity: Active
[8]
  Activity: Active
[9]
  Activity: Active
[10]
  IC50: 16.8 µM
[11]
  Activity: Active
[12]
  Activity: Active
[13]
  Activity: Active
[14]
  Activity: Active
[15]
  Activity: Active
[16]
  Activity: Active
[17]
  Activity: Active
[18]
  Activity: Active
[19]
  Activity: Active
[20]
  Activity: Active
[21]
  Activity: Active
[22]
  Activity: Active
[23]
  Activity: inactive
[24]
  IC50: 40 nM
  IC90: 1200 nM
[25]
  CC10: > 25 µM
  CC50: > 25 µM
[26]
  selectivity ratio: > 625

## CCN(C(=O)c1cc(Cl)ccc1Cl)c1ccc(Cl)cc1C
[25]
  CC10: > 5 µM
[27]
  IC50: > 5 µM

## CCN(c1ccc(F)cc1F)S(=O)(=O)c1cc(Cl)ccc1Cl
[22]
  Activity: Active
[23]
  Activity: inactive
[24]
  IC50: 52 nM
  IC90: 900 nM
[25]
  CC10: > 5 µM
  CC50: > 5 µM
[26]
  selectivity ratio: > 96

## C#CCCC1(CCOC(=O)Cc2ccc(N(CC)S(=O)(=O)c3cc(Cl)ccc3Cl)cc2)N=N1
[25]
  CC10: > 25 µM
[27]
  IC50: > 5 µM

## C#CCCC1(CCN(c2ccc(Cl)cc2C)S(=O)(=O)c2cc(Cl)ccc2Cl)N=N1
[25]
  CC10: > 25 µM
[27]
  IC50: > 5 µM

## O=S(=O)(c1cc(Cl)ccc1Cl)N1CCCc2cc(Cl)ccc21
[25]
  CC10: > 5 µM
[27]
  IC50: > 5 µM

## CCN(c1ccc(Cl)cc1C)S(=O)(=O)c1cc(Cl)ccc1Cl
[22]
  Activity: Active
[23]
  Activity: Active
[24]
  IC50: 34 nM
  IC90: 500 nM
[25]
  CC10: > 5 µM
  CC50: > 5 µM
[26]
  selectivity ratio: > 147

## O=S(=O)(c1cc(Cl)ccc1Cl)N1CCc2cc(Cl)ccc21
[25]
  CC10: > 5 µM
[27]
  IC50: > 5 µM

## C#CCN(c1cccc(N=[N+]=[N-])c1)S(=O)(=O)c1cc(Cl)ccc1Cl
[25]
  CC10: > 25 µM
[27]
  IC50: 136 µM
